For data set [1], the target named is T1, Decaprenylphosphoryl-beta-D-ribose oxidase (Mycobacterium tuberculosis (strain ATCC 25618 / H37Rv), UniProt P9WJF1).
T1 sequence (P9WJF1 whole entry): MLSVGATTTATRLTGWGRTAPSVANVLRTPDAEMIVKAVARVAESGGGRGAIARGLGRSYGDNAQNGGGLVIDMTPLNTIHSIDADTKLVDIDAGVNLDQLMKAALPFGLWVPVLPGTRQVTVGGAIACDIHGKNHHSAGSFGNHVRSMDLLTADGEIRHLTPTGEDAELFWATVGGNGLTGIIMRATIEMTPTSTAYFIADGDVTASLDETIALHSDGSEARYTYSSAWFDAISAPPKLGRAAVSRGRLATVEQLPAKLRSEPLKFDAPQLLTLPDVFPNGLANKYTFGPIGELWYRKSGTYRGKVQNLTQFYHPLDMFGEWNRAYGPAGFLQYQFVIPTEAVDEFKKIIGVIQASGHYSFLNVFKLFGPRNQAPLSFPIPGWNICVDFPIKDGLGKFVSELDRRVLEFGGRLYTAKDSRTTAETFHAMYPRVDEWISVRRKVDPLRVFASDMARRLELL
The experiment in a line: Inhibition of recombinant Mycobacterium tuberculosis DprE1 measured by resazurin dye based assay. The gist of the method: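 Resazurin-coupled fluorescence assay at 30 °C. Buffer: 50 mM HEPES pH 7.5, 100 mM NaCl, 1.5% DMSO, 100 µM Tween-20, 50 µM resazurin, 2 µM FAD. DprE1 at 1 µM with 1 mM FPR across inhibitor concentrations. Resorufin read at ex 530/em 595 nm. IC50 from initial velocities plotted against inhibitor concentration.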
In general terms: The colour change of resazurin is a common sign of viable cells or microbes.

Data set [2] has as its system Mycobacterium tuberculosis. The experiment in a line: Antimycobacterial activity against Mycobacterium tuberculosis H37Rv measured by MABA assay. Type of data set: functional. The gist of the method:
(§1)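 Microplate Alamar Blue assay against replicating M. tuberculosis H37Rv or clinical isolates. MIC is the lowest concentration giving ≥90% reduction in fluorescence relative to the mean of replicate bacterium-only controls.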

Data set [3] is described as follows: Cytotoxicity against African green monkey Vero cells measured by MTT assay. The settings on record: African green monkey (Chlorocebus sabaeus). It counts as toxicity, cell-based. The method in brief: (§2)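 Vero, HepG2 and mouse J774A.1 cells grown in RPMI 1640 with 10% FBS. MTT read-out in 96-well format.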
The nature of data set [4]: Cytotoxicity against human HepG2 cells measured by MTT assay. It counts as toxicity, cell-based. The gist of the method: as §2
The target of data set [5] is Voltage-gated inwardly rectifying potassium channel KCNH2 (Homo sapiens, UniProt Q12809). The data set can be described thus: Inhibition of hERG. It counts as toxicity. The gist of the method: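 Electrophysiological recording of hERG current at 30, 10, 3.0, 1.0 and 0.3 µM, run in duplicate for IC50.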
Chain of Voltage-gated inwardly rectifying potassium channel KCNH2 (Q12809 whole entry): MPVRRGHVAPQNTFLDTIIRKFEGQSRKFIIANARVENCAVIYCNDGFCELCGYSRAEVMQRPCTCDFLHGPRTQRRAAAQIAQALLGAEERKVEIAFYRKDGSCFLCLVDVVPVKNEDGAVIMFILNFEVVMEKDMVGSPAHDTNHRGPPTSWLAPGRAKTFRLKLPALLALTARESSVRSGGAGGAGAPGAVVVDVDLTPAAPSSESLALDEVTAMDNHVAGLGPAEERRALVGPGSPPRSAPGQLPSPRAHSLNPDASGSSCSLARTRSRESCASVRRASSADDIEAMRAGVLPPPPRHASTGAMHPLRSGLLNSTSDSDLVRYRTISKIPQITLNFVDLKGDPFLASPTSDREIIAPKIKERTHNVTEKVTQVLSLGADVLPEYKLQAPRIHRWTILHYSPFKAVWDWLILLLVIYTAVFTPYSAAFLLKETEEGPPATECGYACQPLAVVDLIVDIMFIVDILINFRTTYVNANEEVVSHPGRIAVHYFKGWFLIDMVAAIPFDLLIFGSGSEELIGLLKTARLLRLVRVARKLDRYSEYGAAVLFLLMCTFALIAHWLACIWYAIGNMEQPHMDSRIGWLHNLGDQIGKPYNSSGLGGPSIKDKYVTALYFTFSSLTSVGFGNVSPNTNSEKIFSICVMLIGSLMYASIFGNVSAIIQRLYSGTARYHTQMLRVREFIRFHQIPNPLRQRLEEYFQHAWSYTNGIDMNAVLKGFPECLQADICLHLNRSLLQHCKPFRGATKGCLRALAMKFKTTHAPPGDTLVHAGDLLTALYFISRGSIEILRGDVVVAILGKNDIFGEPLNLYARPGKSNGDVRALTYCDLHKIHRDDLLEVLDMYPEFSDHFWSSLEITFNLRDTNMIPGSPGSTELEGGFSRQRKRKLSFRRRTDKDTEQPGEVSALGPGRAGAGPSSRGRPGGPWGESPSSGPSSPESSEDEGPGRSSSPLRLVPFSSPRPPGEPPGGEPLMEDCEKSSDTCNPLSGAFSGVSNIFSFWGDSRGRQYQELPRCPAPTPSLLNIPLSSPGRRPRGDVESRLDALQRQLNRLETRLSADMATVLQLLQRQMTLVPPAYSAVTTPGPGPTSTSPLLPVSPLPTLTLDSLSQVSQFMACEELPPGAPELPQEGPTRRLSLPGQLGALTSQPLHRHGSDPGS
The nature of data set [6]: Selectivity index, Ratio of IC50 for Vero cells over MIC for Mycobacterium tuberculosis H37Rv. Type of data set: toxicity. To be noted: monkey.
For data set [7], the system named is Mycobacterium tuberculosis. The experiment in a line: Antimycobacterial activity against Mycobacterium tuberculosis 13946 clinical isolate measured by MABA assay. It counts as functional. The gist of the method:
as §1

The subject of data set [8] is Mycobacterium tuberculosis. The data set can be described thus: Antimycobacterial activity against Mycobacterium tuberculosis 14862 clinical isolate measured by MABA assay. It counts as functional. The method in brief:
as §1

The nature of data set [9]: Metabolic stability in mouse hepatocytes assessed as compound remaining at 1 uM measured by LC-MS/MS analysis. It counts as ADME, cell-based, Hepatocyte. To be noted: read-out: Stability. The gist of the method: (§3)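 Compound at 1 µM with hepatocytes at 1 million cells/mL final; human hepatocytes are mixed donor, mouse are male. Incubated at 37 °C in CO2 at ~100 rpm. Sampled at 0, 15, 30, 60, 90 and 120 min, quenched in ice-cold ACN/MeOH with internal standard. Parent remaining measured by LC-MS/MS.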

The nature of data set [10]: Metabolic stability in mouse hepatocytes assessed as half-life at 1 uM measured by LC-MS/MS analysis. It counts as ADME, cell-based, Hepatocyte. The method in brief: as §3
Data set [11] in a line: Metabolic stability in human hepatocytes assessed as compound remaining at 1 uM measured by LC-MS/MS analysis. Type of data set: ADME, cell-based, Hepatocyte. The settings on record: read-out: Stability. The method in brief: as §3
Data set [12] can be described thus: Metabolic stability in human hepatocytes assessed as half-life at 1 uM measured by LC-MS/MS analysis. Type of data set: ADME, cell-based, Hepatocyte. The gist of the method: as §3
A short description of data set [13]: Cytotoxicity against mouse J774.A1 cells measured by MTT assay. It counts as toxicity, cell-based. The method in brief: as §2
(Tetrazolium dyes change colour on reduction, which living cells bring about.)

Data set [14] concerns Mycobacterium tuberculosis. The experiment in a line: Antimycobacterial activity against Mycobacterium tuberculosis H37Rv infected in BALB/c mouse assessed as reduction in log10 CFU in lungs at 25 mg/kg, po administered 5 times a week from day 10 to 30. Type of data set: functional. The gist of the method:
(§4)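 Female SPF BALB/c mice, 18–20 g, 6 per group, aerosol-infected with M. tuberculosis H37Rv to deposit 50–100 bacilli per lung. Oral gavage in 0.5% CMC at 25 or 100 mg/kg, 5 days/week from day 10 to day 30; controls get vehicle. Lungs harvested the next day and plated on 7H11 for 3 weeks at 37 °C. Mean log10 CFU compared by Student's t test.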

Data set [15] is described as follows: Toxicity in BALB/c mouse infected with Mycobacterium tuberculosis H37Rv assessed as body weight at 25 mg/kg, po administered 5 times a week from day 10 to 30. It counts as organism-based. To be noted: in vivo. The gist of the method:
as §4

Data set [16] concerns J774.A1. The data set can be described thus: Antimycobacterial activity against Mycobacterium tuberculosis H37Rv infected in mouse J774.A1 cells assessed as change in log10 CFU at 5 ug/ml. To be noted: dose 5 µg/ml. It counts as functional. The gist of the method:
(§5)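 Mouse J774A.1 macrophages infected with M. tuberculosis H37Rv, test compound at final 10 or 5 µg/mL. Read-out is intracellular log10 CFU; Δlog10 CFU = untreated minus treated. Triplicates in at least three separate experiments.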

Data set [17] relates to J774.A1. The data set can be described thus: Antimycobacterial activity against Mycobacterium tuberculosis H37Rv infected in mouse J774.A1 cells assessed as change in log10 CFU at 10 ug/ml. Type of data set: functional. The settings on record: dose 10 µg/ml. The gist of the method:
as §5

Data set [18] has as its system Mycobacterium tuberculosis. The experiment in a line: Antimycobacterial activity against Mycobacterium tuberculosis H37Rv infected in BALB/c mouse assessed as reduction in log10 CFU in lungs at 100 mg/kg, po administered 5 times a week from day 10 to 30. Type of data set: functional. The gist of the method: as §4
Data set [19] can be described thus: Toxicity in BALB/c mouse infected with Mycobacterium tuberculosis H37Rv assessed as body weight at 100 mg/kg, po administered 5 times a week from day 10 to 30. It counts as organism-based. To be noted: in vivo. The gist of the method: as §4

Structures are written as SMILES. ≈ marks a conversion by molar mass, not a printed value. Bounds are passed on as bounds.

In general, IC50 refers to the concentration needed to halve the response being measured. A word on the MIC: it is the least concentration at which growth counts as inhibited. For orientation: half-life means the time needed for the level to fall by half in the phase considered.

On to `COC(=O)NC(=O)c1ccsc1NC(=O)c1ccc(S(=O)(=O)N2CCCCC2)cc1`, for which the IC50 is 221 nM in [1]; 3.62 µg/mL (≈ 8.02 µM) in [3]; 36.8 µg/mL (≈ 81.5 µM) in data set [4]; 3.3 µM in data set [5]; 36.9 µg/mL (≈ 81.7 µM) in data set [13]. For the same compound, the figures for the MIC in data set [2], in data set [7] and in data set [8] were 0.24 µg/mL (≈ 0.532 µM), 0.48 µg/mL (≈ 1.06 µM) and 0.51 µg/mL (≈ 1.13 µM), respectively. Besides, the selectivity ratio in data set [6] worked out at 15. Moreover, the values for the remaining at 1 µM in data set [9] and in data set [11] were 22.7% and 1%, respectively. For the same compound, the half-life at 1 µM is 14 min in data set [10] and 4.6 min in data set [12].
For the compound `NNC(=O)c1ccncc1` [ISONIAZID], the minimum inhibitory concentration (MIC) in data set [2] is 0.019 µg/mL (≈ 0.139 µM); in data set [7] it was 2.46 µg/mL (≈ 17.9 µM); in [8], more than 10 µg/mL. For the same compound, the Activity is listed as 1.76 log10CFU in data set [14] and 20.9 g in data set [15].
Consider `CO[C@H]1/C=C/O[C@@]2(C)Oc3c(C)c(O)c4c(O)c(c(/C=N/N5CCN(C)CC5)c(O)c4c3C2=O)NC(=O)/C(C)=C\C=C\[C@H](C)[C@H](O)[C@@H](C)[C@@H](O)[C@@H](C)[C@H](OC(C)=O)[C@@H]1C` [RIFAMPIN], for which the values for the MIC in data set [2], in [7] and in [8] were 0.015 µg/mL (≈ 0.0182 µM), more than 10 µg/mL and 9.24 µg/mL (≈ 11.2 µM), respectively. Besides, the Activity in the data set on J774.A1 [16] stood at 1.03 deltalog10CFU.
Take `CCOC(=O)NC(=O)c1ccsc1NC(=O)c1ccc(S(=O)(=O)N2CCCC2)cc1`: the MIC in data set [2] was less than 0.016 µg/mL; in data set [7], 0.057 µg/mL (≈ 0.126 µM); in data set [8], 0.03 µg/mL (≈ 0.0664 µM). Also, the IC50 was 58.2 µg/mL (≈ 129 µM) in [3], 62.9 µg/mL (≈ 139 µM) in [4], more than 30 µM in data set [5] and more than 64 µg/mL in [13]. The selectivity ratio in [6] was more than 3640. Besides, the results for the remaining at 1 µM in data set [9] and in data set [11] were 49.7% and 42%, respectively. The values for the half-life at 1 µM in data set [10] and in data set [12] were 29.7 min and 24 min, respectively. The Activity in the data set with J774.A1 [17] was found to be 1.29 deltalog10CFU; with J774.A1 [16], 1.19 deltalog10CFU; in data set [18], 4.81 log10CFU; in data set [19], 20.94 g.
For `CCOC(=O)NC(=O)c1ccsc1NC(=O)c1ccc(S(=O)(=O)N2CCCCC2)cc1`, the MIC in data set [2] was 0.03 µg/mL (≈ 0.0644 µM); in data set [7], less than 0.016 µg/mL; in [8] it was less than 0.016 µg/mL. In addition, the half-maximal inhibitory concentration (IC50) was determined as 18.6 µg/mL (≈ 39.9 µM) in data set [3], 38.8 µg/mL (≈ 83.3 µM) in data set [4] and 34.3 µg/mL (≈ 73.7 µM) in [13]. Further, in data set [6], the selectivity ratio came to 619. The remaining at 1 µM turned out to be 66.3% in data set [9] and 49.8% in data set [11]. In addition, the half-life at 1 µM in data set [10] came out at 50.6 min; in data set [12] it was 29.9 min.

The values above are taken from ChEMBL document CHEMBL5154717, “Identification of thiophene-benzenesulfonamide derivatives for the treatment of multidrug-resistant tuberculosis” (Eur J Med Chem, 2022).
